Experiments:
ATH-8 cell line [1] = test: (§1) Compound was evaluated for cytotoxicity by HIV cytopathic effect assay performed with ATH8 cells at a concentration of 10(uM); assay type: functional, Homo sapiens
In short: (§2)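 Uninfected control ATH8 cells (2×10^5) were polybrene-treated and cultured in 2 mL IL-2-containing medium with or without compound at 37 °C in 5% CO2. Viable cells were counted by trypan blue exclusion on a hemocytometer at days 5–7. % cytotoxicity = 100 × [1 − (viable cells with nucleoside ÷ viable cells cultured alone)].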

[2] = Compound was evaluated for the protective effect against HTLV-III/LAV (HIV) pathogenesis at a concentration of 10(uM); assay type: functional
In short: (§3)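 ATH8 cells (2×10^5) were polybrene-treated, then exposed to HTLV-IIIB (2000 virus particles/cell) for 45 min. They were resuspended in 2 mL IL-2-containing medium with or without compound and incubated at 37 °C in 5% CO2. Viable cells were counted by trypan blue exclusion on days 5–7. % protection compared infected treated, infected untreated, and uninfected cells.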

ATH-8 cell line [3] = test: Compound was evaluated for cytotoxicity by HIV cytopathic effect assay performed with ATH8 cells at a concentration of 2(uM); assay type: functional, Homo sapiens; in short: as §2
[4] = Compound was evaluated for the protective effect against HTLV-III/LAV (HIV) pathogenesis at a concentration of 2(uM); assay type: functional; in short: as §3
[5] = Compound was evaluated for the protective effect against HTLV-III/LAV (HIV) pathogenesis at a concentration of 0.5(uM); assay type: functional; in short: as §3
ATH-8 cell line [6] = test: Compound was evaluated for cytotoxicity by HIV cytopathic effect assay performed with ATH8 cells at a concentration of 0.5(uM); assay type: functional, Homo sapiens; in short: as §2
ATH-8 cell line [7] = test: Compound was evaluated for cytotoxicity by HIV cytopathic effect assay performed with ATH8 cells at a concentration of 100(uM); assay type: functional, Homo sapiens; in short: as §2
[8] = Compound was evaluated for the protective effect against HTLV-III/LAV (HIV) pathogenesis at a concentration of 100(uM); assay type: functional; in short: as §3
ATH-8 cell line [9] = test: Compound was evaluated for cytotoxicity by HIV cytopathic effect assay performed with ATH8 cells at a concentration of 1(uM); assay type: functional, Homo sapiens; in short: as §2
[10] = Compound was evaluated for the protective effect against HTLV-III/LAV (HIV) pathogenesis at a concentration of 200(uM); assay type: functional; in short: as §3
[11] = Compound was evaluated for the protective effect against HTLV-III/LAV (HIV) pathogenesis at a concentration of 30(uM); assay type: functional; in short: as §3
ATH-8 cell line [12] = test: Compound was evaluated for cytotoxicity by HIV cytopathic effect assay performed with ATH8 cells at a concentration of 200(uM); assay type: functional, Homo sapiens; in short: as §2
[13] = Compound was evaluated for the protective effect against HTLV-III/LAV (HIV) pathogenesis at a concentration of 1(uM); assay type: functional; in short: as §3
ATH-8 cell line [14] = test: Compound was evaluated for cytotoxicity by HIV cytopathic effect assay performed with ATH8 cells at a concentration of 30(uM); assay type: functional, Homo sapiens; in short: as §2
[15] = Compound was evaluated for the protective effect against HTLV-III/LAV (HIV) pathogenesis at a concentration of 50(uM); assay type: functional; in short: as §3
ATH-8 cell line [16] = test: Compound was evaluated for cytotoxicity by HIV cytopathic effect assay performed with ATH8 cells at a concentration of 50(uM); assay type: functional, Homo sapiens; in short: as §2
[17] = Compound was evaluated for the protective effect against HTLV-III/LAV (HIV) pathogenesis at a concentration of 5(uM); assay type: functional; in short: as §3
ATH-8 cell line [18] = test: Compound was evaluated for cytotoxicity by HIV cytopathic effect assay performed with ATH8 cells at a concentration of 5(uM); assay type: functional, Homo sapiens; in short: as §2
[19] = Compound was evaluated for the protective effect against HTLV-III/LAV (HIV) pathogenesis at a concentration of 0.05(uM); assay type: functional; in short: as §3
ATH-8 cell line [20] = test: Compound was evaluated for cytotoxicity by HIV cytopathic effect assay performed with ATH8 cells at a concentration of 0.05(uM); assay type: functional, Homo sapiens; in short: as §2
ATH-8 cell line [21] = test: Compound was evaluated for cytotoxicity by HIV cytopathic effect assay performed with ATH8 cells at a concentration of 2000(uM); assay type: functional, Homo sapiens; in short: as §2
ATH-8 cell line [22] = test: Compound was evaluated for cytotoxicity by HIV cytopathic effect assay performed with ATH8 cells at a concentration of 500(uM); assay type: functional, Homo sapiens; in short: as §2
[23] = Compound was evaluated for the protective effect against HTLV-III/LAV (HIV) pathogenesis at a concentration of 500(uM); assay type: functional; in short: as §3
[24] = Compound was evaluated for the protective effect against HTLV-III/LAV (HIV) pathogenesis at a concentration of 2000(uM); assay type: functional; in short: as §3
ATH-8 cell line [25] = test: as §1; assay type: functional; in short: as §2
ATH-8 cell line [26] = test: Compound was evaluated for cytotoxicity by HIV cytopathic effect assay performed with ATH8 cells at a concentration of 1000(uM); assay type: functional, Homo sapiens; in short: as §2
[27] = Compound was evaluated for the protective effect against HTLV-III/LAV (HIV) pathogenesis at a concentration of 1000(uM); assay type: functional; in short: as §3

SMILES	Cytotoxicity (ATH-8 cell line [1])	Protective effect [2]	Protective effect [5]	Cytotoxicity (ATH-8 cell line [6])	Cytotoxicity (ATH-8 cell line [7])	Protective effect [8]	Cytotoxicity (ATH-8 cell line [9])	Protective effect [10]	Cytotoxicity (ATH-8 cell line [12])	Protective effect [13]	Protective effect [15]	Cytotoxicity (ATH-8 cell line [16])	Protective effect [17]	Cytotoxicity (ATH-8 cell line [18])	further results
N.N.Nc1ccn(C2CCC(COP(=O)(O)O)O2)c(=O)n1 (stereo unspecified)	0%	74%	13%	0%	–	–	–	–	–	–	–	–	–	–	Cytotoxicity (ATH-8 cell line [3]): 7%; Protective effect [4]: 9%
Cc1cn(C2CCC(CO)O2)c(=O)nc1N (stereo unspecified)	27%	7%	–	–	44%	3%	–	–	–	–	–	–	–	–	Cytotoxicity (ATH-8 cell line [3]): 23%; Protective effect [4]: 2%
Nc1nc(=O)n(C2CCC(CO)O2)cc1Br (stereo unspecified)	14%	8%	–	–	–	–	14%	0%	0%	6%	–	–	–	–	Protective effect [11]: 5%; Cytotoxicity (ATH-8 cell line [14]): 2%
Nc1ncn(C2CCC(CO)O2)c(=O)n1 (stereo unspecified)	19%	58%	–	–	–	–	13%	–	–	16%	38%	62%	–	–	–
Nc1ncnc2c1ncn2[C@H]1CC[C@@H](CO)O1	0%	100%	–	–	0%	100%	0%	100%	0%	42%	100%	0%	98%	6%	–
Nc1ncnc2c1ncn2C1CCC(COP(=O)([O-])[O-])O1.[Na+].[Na+] (stereo unspecified)	6%	100%	–	–	0%	100%	2%	100%	5%	25%	83%	4%	91%	10%	–
Nc1nc(=O)n([C@@H]2CC[C@H](CO)O2)cc1F	–	–	100%	0%	–	–	–	–	–	–	88%	9%	100%	0%	Protective effect [19]: 5%; Cytotoxicity (ATH-8 cell line [20]): 5%
Cc1cn(C2CCC(COP(=O)([O-])[O-])O2)c(=O)[nH]c1=O.[Na+].[Na+] (stereo unspecified)	9%	7%	–	–	–	–	–	15%	10%	–	18%	9%	–	–	–
Nc1ccn([C@H]2CC[C@@H](CO)O2)c(=O)n1 [ZALCITABINE]	–	–	97%	0%	–	–	–	–	–	–	77%	30%	100%	0%	Protective effect [19]: 18%; Cytotoxicity (ATH-8 cell line [20]): 0%
Cc1cn([C@H]2C=C[C@@H](CO)O2)c(=O)[nH]c1=O [STAVUDINE]	–	3%	–	–	13%	19%	–	77%	6%	–	9%	8%	–	–	Cytotoxicity (ATH-8 cell line [21]): 53%; Cytotoxicity (ATH-8 cell line [22]): 30%; Protective effect [23]: 68%; Protective effect [24]: 43%; Cytotoxicity (ATH-8 cell line [25]): 8%; Cytotoxicity (ATH-8 cell line [26]): 40%; Protective effect [27]: 46%
